Results gathered from unrelated publications.
Lines come from different studies, so protocols differ.
Cell line: NCI-H226
Observed: cell growth or viability

`O=C1NCCc2[nH]c(-c3ccncc3)cc21` has an IC50 of > 10000 nM.
`c1ccc2cc(Cn3cc[n+](Cc4ccc5ccccc5c4)c3)ccc2c1` gave a TGI of 14300 nM (SRB).
For `Cc1cc(C)n(C(=S)[S][Au][PH](CCCCCC[PH]([Au][S]C(=S)n2nc(C)cc2C)(c2ccccc2)c2ccccc2)(c2ccccc2)c2ccccc2)n1`, the GI50 was 2520 nM (SRB).
With `COc1ccc(C(=O)/C=C/c2ccc3ccccc3c2)cc1S(N)(=O)=O` the GI50 was 2300 nM (SRB; 48 h).
With `NC(=O)c1cc(Cl)ccc1NC(=O)COc1ccccc1` the GI50 was > 100000 nM (SRB).
With `COc1ccc(-c2ccc(-c3ccc(C(=N)N)nc3)s2)cc1` the GI50 was 1810 nM (SRB).
`COc1ccc(C(=O)/C=C/c2cccc(Br)c2)cc1S(N)(=O)=O` gave a GI50 of 2800 nM (SRB; 48 h).
The TGI of `CCCCc1n(Cc2ccc3ccccc3n2)cc[n+]1Cc1ccc2ccccc2n1` is reported as 13600 nM (SRB).
For `COc1ccc(-c2ccc(-c3ccc(C(=N)N)nc3)s2)cc1Cl`, the GI50 was 1920 nM (SRB).
`COC(=O)/C=C/C=C/c1ccc2c(c1)OCO2` has an IC50 of 99100 nM (SRB).
`COc1ccc(C(=O)/C=C/c2cc3c(cc2Br)OCO3)cc1S(N)(=O)=O` gave a GI50 of 2800 nM (SRB; 48 h).
The IC50 of `CCCCC[C@H](O)CC(=O)CCc1ccc(O)c(OC)c1` is reported as 145000 nM (SRB).
For `COc1cccc(Oc2ccccc2NC(=O)CNC(=O)c2cccc3ccccc23)c1`, the GI50 was 2510 nM (SRB; 48 h).
The TGI of `CCCc1n(Cc2ccc3ccccc3n2)cc[n+]1Cc1ccc2ccccc2c1` is reported as 7600 nM (SRB).
`COc1ccc(C(=O)/C=C/c2ccccc2Br)cc1S(N)(=O)=O` gave an inhibition of 79% (SRB; 10 µM).
For `CCc1n(Cc2ccc3ccccc3n2)cc[n+]1Cc1ccc2ccccc2n1`, the TGI was 30800 nM (SRB).
`COc1ccc(C(=O)/C=C/c2ccc(Cl)c(Cl)c2)cc1S(N)(=O)=O` has a GI50 of 3000 nM (SRB; 48 h).
